Experimental data gathered from unrelated publications.
Lines come from different studies, so protocols differ.
Target: Protein kinase C iota type (PRKCI, Homo sapiens, UniProt P41743)
Sequence (P41743 1-596, as in one of the studies): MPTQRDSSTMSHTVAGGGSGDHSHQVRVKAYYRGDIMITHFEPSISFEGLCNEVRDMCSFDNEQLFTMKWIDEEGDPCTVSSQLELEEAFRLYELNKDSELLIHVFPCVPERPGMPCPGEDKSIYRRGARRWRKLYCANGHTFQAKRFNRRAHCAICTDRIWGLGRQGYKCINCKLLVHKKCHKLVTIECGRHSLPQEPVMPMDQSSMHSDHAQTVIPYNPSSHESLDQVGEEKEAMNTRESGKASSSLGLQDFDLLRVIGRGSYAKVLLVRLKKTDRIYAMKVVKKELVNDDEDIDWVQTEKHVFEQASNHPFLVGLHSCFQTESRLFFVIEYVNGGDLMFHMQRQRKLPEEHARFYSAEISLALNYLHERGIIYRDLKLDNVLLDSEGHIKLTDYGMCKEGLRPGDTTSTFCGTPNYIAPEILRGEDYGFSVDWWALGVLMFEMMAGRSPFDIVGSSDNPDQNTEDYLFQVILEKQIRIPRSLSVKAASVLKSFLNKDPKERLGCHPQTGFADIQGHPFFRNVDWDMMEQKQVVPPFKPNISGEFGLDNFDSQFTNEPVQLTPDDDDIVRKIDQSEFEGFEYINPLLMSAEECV

With `Cc1cc(O)c(-c2ccc([C@@H](C)CN(C)C)cc2)c2c1[nH]c(=O)c1sccc12` the inhibition was 7.26% (cell-free assay, inhibitor; 0.1 µM, lysate).
The remaining binding of `C1=C/COCc2cc(ccc2OCCN2CCCC2)Nc2nccc(n2)-c2cccc(c2)COC/1` is reported as 95% (binding; 0.1 µM).
For `CN1CCN(C(=O)c2ccc(NC(=O)Nc3ccc(N(C)c4ccnc(Nc5ccc(CS(C)(=O)=O)cc5)n4)cc3)cc2)CC1`, the remaining binding was 74% (binding; 1 µM).
`CCCCC(=O)Nc1ccc(-c2ccc3ncn(CCC)c(=O)c3c2)cn1` has a remaining binding of 91% (binding, competition with immobilised ligand; 0.5 µM).
`CC#CC(=O)N1CCC[C@H]1c1nc(-c2ccc(C(=O)Nc3ccccn3)cc2)c2c(N)nccn12` has an inhibition of 0% (enzyme activity, inhibitor; 1 µM).
With `COc1ccc2[nH]c3c4[nH]c5ccc(OC)cc5c4c4c(c3c2c1)C(=O)NC4=O` the remaining binding was 63% (binding; 1 µM).
The activity vs control of `CC(C)S(=O)(=O)c1ccc2nccc(Nc3ccc4sc(C5CCCC5)nc4c3)c2c1` is reported as 107% (enzyme activity, inhibitor; 1 µM).
`CO[C@@H]1[C@H](N(C)C(=O)c2ccccc2)C[C@H]2O[C@]1(C)n1c3ccccc3c3c4c(c5c6ccccc6n2c5c31)C(=O)NC4` gave an inhibition of 43% (enzyme activity, inhibitor; 1 µM).
